Assay results as given in BindingDB's records for doi:10.1021/jm4003654 (Xavier University of Louisiana, 2013).

What was measured:
[1] = molecular target: T1, CYP2A6 (Homo sapiens, UniProt P11509); assay: Inhibition of CYP2A6 (unknown origin)-mediated coumarin 7-hydroxylation after 5 mins by spectrofluorimetric analysis; conditions: probe coumarin (7-hydroxylation)
T1 sequence (P11509 whole entry): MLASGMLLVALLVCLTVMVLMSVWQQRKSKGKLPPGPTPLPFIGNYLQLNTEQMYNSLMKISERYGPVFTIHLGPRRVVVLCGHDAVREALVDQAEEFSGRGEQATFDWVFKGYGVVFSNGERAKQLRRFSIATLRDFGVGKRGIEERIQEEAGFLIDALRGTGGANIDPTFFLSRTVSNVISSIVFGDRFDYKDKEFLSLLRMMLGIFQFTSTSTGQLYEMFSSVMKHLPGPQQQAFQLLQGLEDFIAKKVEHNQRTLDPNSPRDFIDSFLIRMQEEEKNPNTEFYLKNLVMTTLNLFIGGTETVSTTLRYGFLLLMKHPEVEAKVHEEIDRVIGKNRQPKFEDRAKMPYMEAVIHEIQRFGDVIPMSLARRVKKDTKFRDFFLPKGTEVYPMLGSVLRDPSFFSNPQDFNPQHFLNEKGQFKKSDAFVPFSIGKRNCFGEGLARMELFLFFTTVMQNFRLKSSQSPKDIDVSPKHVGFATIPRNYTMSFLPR
Outline: (§1)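 Microsomal P450 (final 5 nM) in 0.1 M potassium phosphate pH 7.6 with MgCl2; resorufin ether or coumarin substrate final 5 μM from DMSO stock; inhibitor added in DMSO, DMSO alone for controls. Reaction started with NADPH regenerating system (NADP+, glucose 6-phosphate, G6P dehydrogenase) at 37 °C; product formation followed fluorimetrically as progress curves.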

[2] = molecular target: Cytochrome P450 2B1 (Rattus norvegicus) (UniProt P00176); assay: Inhibition of CYP2B1 (rat)-mediated depentylation of resorufin pentyl ether after 5 mins by spectrofluorimetric analysis
[3] = molecular target: T2, Cytochrome P450 1A1 (Homo sapiens, UniProt P04798); assay: Inhibition of CYP1A1 (unknown origin)-mediated deethylation of resorufin ethyl ether after 5 mins by spectrofluorimetric analysis; outline: as §1
T2 sequence (P04798 whole entry): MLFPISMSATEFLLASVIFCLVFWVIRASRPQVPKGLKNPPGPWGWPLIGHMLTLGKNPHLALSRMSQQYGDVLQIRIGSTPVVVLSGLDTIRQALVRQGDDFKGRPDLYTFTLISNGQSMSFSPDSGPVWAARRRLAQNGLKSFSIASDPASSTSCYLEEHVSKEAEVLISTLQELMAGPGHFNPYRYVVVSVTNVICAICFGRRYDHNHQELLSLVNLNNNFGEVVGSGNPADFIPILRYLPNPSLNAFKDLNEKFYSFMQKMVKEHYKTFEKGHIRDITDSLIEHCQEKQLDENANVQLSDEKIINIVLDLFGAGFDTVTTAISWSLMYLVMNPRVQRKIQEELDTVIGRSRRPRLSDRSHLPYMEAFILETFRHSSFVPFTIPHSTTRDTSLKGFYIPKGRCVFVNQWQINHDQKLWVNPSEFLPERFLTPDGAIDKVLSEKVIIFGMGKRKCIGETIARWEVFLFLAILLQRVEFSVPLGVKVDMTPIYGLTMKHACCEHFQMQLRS

Sequence of Cytochrome P450 2B1 (Rattus norvegicus) (P00176 whole entry, looked up): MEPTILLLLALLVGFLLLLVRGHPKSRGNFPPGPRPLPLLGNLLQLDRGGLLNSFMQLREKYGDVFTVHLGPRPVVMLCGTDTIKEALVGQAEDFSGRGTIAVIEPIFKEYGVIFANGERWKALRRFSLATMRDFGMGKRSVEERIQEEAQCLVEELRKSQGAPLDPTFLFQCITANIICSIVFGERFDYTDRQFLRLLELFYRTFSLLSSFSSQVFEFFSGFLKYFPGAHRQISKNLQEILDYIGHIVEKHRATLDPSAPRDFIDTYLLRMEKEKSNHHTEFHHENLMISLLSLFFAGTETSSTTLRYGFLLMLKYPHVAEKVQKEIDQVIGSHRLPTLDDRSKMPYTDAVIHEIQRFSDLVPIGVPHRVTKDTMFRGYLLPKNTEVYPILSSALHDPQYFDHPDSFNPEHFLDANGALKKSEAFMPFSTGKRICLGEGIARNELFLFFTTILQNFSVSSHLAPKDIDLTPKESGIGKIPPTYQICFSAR

IC50 at 5 min [1] [µM] | IC50 [2] [µM] | IC50 [3] [µM] | SMILES
> 25 | > 25 | – | O=c1cccc2oc(-c3ccc4c(c3)C=CCO4)cc(O)c1-2
> 25 | > 25 | – | O=c1cccc2oc(-c3ccc4c(c3)OCC=C4)cc(O)c1-2
– | – | 4.03 | O=c1cc(-c2ccccc2)oc2cccc(O)c12 [5-Hydroxy-2-phenyl-chromen-4-one]

Second part, the compound before the results:

SMILES | IC50 at 5 min [1] [µM] | IC50 [2] [µM] | IC50 [3] [µM]
C#CCOc1cccc(-c2cc(O)c3c(=O)cccc-3o2)c1 | > 25 | 4.08 | –
C#CCOc1ccc(-c2cc(O)c3c(=O)cccc-3o2)cc1 | > 25 | > 25 | –
O=c1cccc2oc(-c3cccc4c3C=CCO4)cc(O)c1-2 | > 25 | > 25 | –
